# High-throughput results (PubChem)
# A selection: hits, their analogues and other compounds. The true share with any hit is near 2.4%.
# Efa HMGR inh: blocks class II HMG-CoA reductase of Enterococcus faecalis; purified E. faecalis HMGR, NADPH absorbance 340 nm kinetic; actives 0.41% (n = 190,000); AID 1066; inhibition, % at 10 µM;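 active means inhibition above a set limit, the median over all tested compounds plus 3 SD, cut at about 9.5% in these data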;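 further: enzyme runs in reverse so mevalonate oxidation gives rising NADPH absorbance; 0% = complete reaction with DMSO and 100% = background rate lacking mevalonate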
# Arbovirus anti: antivirals against arbovirus infection; arbovirus infection cell-based antiviral screen; inhibition, % at 10 µM; actives 0.37% (n = 200,000); in the data active means inhibition above about 30%
# Yeast growth inh: reduces growth of yeast BB579 in restrictive medium; inhibition, % at 10 µM; S. cerevisiae BB579 growth, OD615, 48 h; actives 0.51% (n = 140,000);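 active means inhibition above a set limit, 3 SD over the mean compound inhibition, cut at about 44% in these data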
#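 Assay system: S. cerevisiae DeaD strain BB579 yeast. Medium: CSMM-D restrictive synthetic medium containing dextrose (glucose). Times: 4 h cell preincubation, 48 h compound exposure, 30 °C humidified. Signal: OD615 turbidity measurement. Benchmarks: positive control amphotericin B 10 µg/mL.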
# Measles CPE: protection of cells from measles virus; Measles virus-infected cells, CPE protection, absorbance; protection (pct of control), % at 4 µM; actives 1.5% (n = 140,000); AID 841; in the data active means protection mostly above about 24%, no sharp cut-off; inactive means mostly below about 26%
# Rad51 HR inh: blocks human Rad51 in homologous recombination; Q06609; hRad51 DNA strand exchange, fluorescence dequenching; inhibition, % at 10 µM; actives 0.085% (n = 200,000); AID 1385;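 active means inhibition above 40% at the single screening dose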;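 further: 0% = DMSO control wells and 100% = blanks with heterologous ssDNA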
# Target sequence (Q06609 whole entry, looked up): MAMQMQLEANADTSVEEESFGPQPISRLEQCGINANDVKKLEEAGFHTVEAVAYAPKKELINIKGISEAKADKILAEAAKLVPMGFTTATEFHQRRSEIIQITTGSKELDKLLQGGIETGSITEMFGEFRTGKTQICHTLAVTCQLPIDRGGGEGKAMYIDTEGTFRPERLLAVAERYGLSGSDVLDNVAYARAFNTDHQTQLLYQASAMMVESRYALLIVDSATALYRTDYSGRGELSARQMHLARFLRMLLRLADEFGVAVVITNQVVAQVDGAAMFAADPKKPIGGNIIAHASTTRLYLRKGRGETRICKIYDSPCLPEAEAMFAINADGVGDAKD
#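 material = hRad51 filaments on single-stranded DNA | timing = filaments 15 min 37 °C, then compound 30 min | signal = FRET fluorescence dequenching, excitation 485 nm, emission 520 nm | benchmarks = control wells and blank wells on each plate | evaluation = percent inhibition relative to plate controls and blanks | compound = 10 µM final, single point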
# Yeast life ext: yeast lifespan extension; S. cerevisiae growth with nicotinamide, OD615; deaD strain in restrictive glucose medium; inhibition of the nicotinamide effect, % at 10 µM; actives 0.68% (n = 130,000); AID 775;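 active means inhibition above a set limit, placed 3 SD over the median of all compounds, cut at about 26% in these data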;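 further: 0% = nicotinamide-treated wells and 100% = cells grown without nicotinamide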
#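 Test system: DeaD-strain S. cerevisiae / Buffer or medium: restrictive glucose medium / Also added: nicotinamide 1.5 mM / Doses: one concentration, 10 µM, DMSO 0.25% / Schedule: 48 h at 30 °C / Signal: OD615 measurement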
# Numbers without * were called inactive; / = not tested or not shown.
SMILES,Efa HMGR inh,Arbovirus anti,Yeast growth inh,Measles CPE,Rad51 HR inh,Yeast life ext
COCc1cc(C)n(CC(=O)OC)c(=O)c1C#N,14*,18,/,/,4,/
COCc1cc(C)n(CC(=O)Nc2ccccc2OC)c(=O)c1C#N,-5,8,-16,16,2,-6
Cc1ccccc1SCC(=O)OCC(=O)Nc1sccc1C(N)=O,-8,3,-36,46*,4,-5
Cc1cccc(C)c1-n1nnnc1C1(Nc2ccccc2)CCCCC1,-2,6,-33,21,/,-1
Cc1ccc(S(=O)(=O)NN2C(=O)/C(=C/c3cccn3C)SC2=S)cc1,-1,-27,-47,7,-38,30*
COc1ccc(C)cc1-n1nnnc1SCc1cc(=O)n2cc(C)ccc2n1,-2,-1,-61,18,1,-10
O=C1C2C3C=CC([C@@H]2C(=O)N1Cc1cccnc1)C31CC1 (some centres not stated),0,5,2,45*,2,0
O=C(COC(=O)c1cccnc1Cl)NCc1ccc2c(c1)OCO2,-10,3,10,33*,2,4
Cc1cc(CCCCCCCCc2cc(C)cc(=O)o2)oc(=O)c1,3,-2,-23,7,11,4
Cc1ccc(CN2CCN(/N=C/C=C/c3ccccc3[N+](=O)[O-])CC2)cc1,3,3,/,/,1,/
CCC(=O)Nc1cc(ON=C(C)C)cc([N+](=O)[O-])c1,0,-4,-22,96*,6,-5
CCCCN1CC2([N+](=O)[O-])C=CC(=O)C([N+](=O)[O-])(C1)C2CC(=O)c1ccccc1 (configuration not stated),-1,1,6,6,11,-2
Cc1cc(C)cc(N2C(=O)CN(Cc3sccc3C)C2=S)c1,1,-7,-16,46*,4,2
Cc1cccc(NC(=O)c2ccc(-c3ccccc3[N+](=O)[O-])o2)c1,10*,1,/,/,-4,/
CN(C)CCSc1nnc2sc3ccccc3n12,3,6,-19,8,-2,-8
CCc1ccc(OC2=NS(=O)(=O)c3ccccc32)cc1,-1,-2,/,/,19,/
O=C(Nc1ccc2c(c1)OCCO2)c1cccc(S(=O)(=O)N2CCOCC2)c1,-1,-4,-27,5,0,-9
O=C(CSc1nc2ccccc2c(=O)n1Cc1ccc(Cl)cc1)NCc1cccs1,0,-6,-11,21,1,-2
CCc1nnc(N2C(=O)c3ccc(Oc4ccc([N+](=O)[O-])cc4)cc3C2=O)s1,4,2,-33,13,4,52*
CC/C(=N\NC(=O)c1cc(C)nc2ccccc12)c1ccc(C)s1,-3,-5,-14,11,9,-3
COc1ccccc1NC(=O)CCn1c(=O)sc2ccccc21,-4,-6,-30,51*,1,/
O=[N+]([O-])c1cc(/C=N\Nc2nc(-c3ccccc3)cs2)ccc1O,0,48*,/,/,31,/
O=C(Nc1ncnc2c1ncn2C1OC(COC(=O)c2ccccc2)C(F)C1O)c1ccccc1 (configuration not stated),-3,-6,-57,13,0,-9
Cn1c(=O)n(-c2ccccc2)c(=O)c2c3c(sc21)COC(C)(C)C3,-3,-1,-29,18*,/,-5
Cc1ccc(Cl)cc1N=C(N)N=C(N)N,15*,9,/,/,-2,/
SMILES,Efa HMGR inh,Arbovirus anti,Yeast growth inh,Measles CPE,Rad51 HR inh,Yeast life ext
Cc1noc(C)c1S(=O)(=O)N1CCC(C(=O)N2CCN(C3CCCC3)CC2)CC1,-3,0,-12,43*,/,1
CC(=O)c1c(O)cc(C)n(-c2ccc(F)cc2)c1=O,-5,-2,/,/,7,/
CCCNC(=O)c1c(N)n(-c2cccc(OC)c2)c2nc3ccccc3nc12,-5,9,-57,8,-10,-21
CCOC(=O)C1(Cc2cccc(F)c2)CCN(C(=O)c2cnc(C)cn2)CC1,-2,-1,/,/,-7,/
O=C(COc1ccc(C(F)(F)F)cc1[N+](=O)[O-])Nc1cccc(C(F)(F)F)c1,0,-6,-34,50*,10,4
O=C(COc1c(Br)cc(Br)c2cccnc12)N1CCc2ccccc2C1,-1,-43,99*,14,-3,-15
COc1ccc(Cl)cc1NC(=O)C1COc2ccccc2O1 (configuration not stated),-5,32*,/,/,-9,/
CCOc1ccccc1Nc1nnc(C)c(=O)[nH]1,-4,1,-16,60*,-11,-1
O=C(CSc1nc(-c2ccco2)cc(C(F)(F)F)n1)NCCN1CCOCC1,-5,9,/,/,-6,/
O=Cc1cc2ccccc2nc1SCc1ccc(Cl)cc1,-4,-13,-27,3,-1,34*
Cc1ccc(/C=C/C(=O)O)cc1S(=O)(=O)NCCCO,22*,9,-46,17,3,-19
C/C=C/C(=O)OCC(=O)Nc1c(Cl)cccc1Cl,-2,2,-9,30*,6,-12
NNc1ccc2c(C(F)(F)F)cc(C(F)(F)F)nc2n1,-5,-3,/,/,6,/
O=C(N/N=C/c1coc2ccccc2c1=O)c1cn(-c2ccccc2)nc1-c1ccccc1,-4,19,-45,12,-19,28*
Cn1c(OCc2cccnc2)nc2c1c(=O)n(Cc1ccc(Br)cc1)c(=O)n2C,14*,8,-6,14,-5,/
N#CC(c1cccc(Cl)c1)c1ccc2c(C(F)(F)F)cc(C(F)(F)F)nc2n1 (configuration not stated),-4,-31,63*,2,-9,-11
N#CC12CCCCC1CC1CCCCC1(C#N)N2Cc1cccnc1 (configuration not stated),2,-1,5,113*,/,-26
COc1ccccc1-c1nnc(SCC(=O)NC2CCS(=O)(=O)C2)n1CCc1ccccc1 (configuration not stated),-2,0,-7,59*,-7,5
Cc1ccc(-c2cc(C(=O)O)n(-c3ccc(S(N)(=O)=O)cc3)n2)cc1,16*,1,/,/,6,/
COc1ccc2c(c1)CCCC21SC(NC(C)=O)=NN1C(C)=O (configuration not stated),-4,1,/,/,-6,/
C/C(=C\C(=O)c1ccccc1)Nc1ccc2c(c1)OCO2,-3,-14,-1,30*,-3,-8
Cc1cc(=O)c(C(=O)O)nn1-c1ccc(Cl)cc1,/,/,/,/,3,/
Cc1ccc(N(C(=O)c2cccs2)C2C=CS(=O)(=O)C2)cc1 (configuration not stated),-6,1,-1,3,-7,-5
COc1ccccc1NC(=O)C12CC3CC(C1)CC(c1ccc(C)cc1)(C3)C2,-3,32*,-9,4,-10,8
CCOC(=O)c1sc(NC(=O)CN(CC)CC)c(C(=O)OCC)c1C,4,6,-3,7,2,28*
O=C(O)/C(=C\c1ccco1)NC(=O)c1ccccc1,-5,1,-24,30*,0,15
